Screening data as filed in PubChem.
Most compounds without a hit are left out; they make up all but 2.9% or so of the library.
MC4R ag barr: human MC4R agonism via beta-arrestin. P32245. U2OS MC4R beta-arrestin complementation, luminescence; percent of melanotan II response, DMSO zero. activation, % at 8.9 µM. 360,000 tested, 0.98% active. AID 540308;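 active means activation above a per-plate cutoff, the mean activation of sample wells on that plate plus 3 SD, cut at about 8% in these data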
Target sequence (P32245 whole entry, looked up): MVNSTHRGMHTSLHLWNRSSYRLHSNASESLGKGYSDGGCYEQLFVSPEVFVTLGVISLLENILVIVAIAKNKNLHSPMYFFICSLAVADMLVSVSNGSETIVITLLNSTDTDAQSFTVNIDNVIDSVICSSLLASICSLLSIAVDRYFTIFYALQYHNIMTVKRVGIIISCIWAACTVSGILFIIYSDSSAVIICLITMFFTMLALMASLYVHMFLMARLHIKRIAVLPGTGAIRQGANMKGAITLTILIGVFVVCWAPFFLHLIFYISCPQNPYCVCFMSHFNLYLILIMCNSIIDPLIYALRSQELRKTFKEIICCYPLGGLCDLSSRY
GalR3 antag: antagonists of human GalR3. inhibition, % at 3 µM. O60755. HEK293 GalR3-CNG cAMP membrane potential fluorescence; galR3 body fused to GalR1 C-terminus. 360,000 tested, 0.44% active;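 active means inhibition above the screen-wide average plus 3 SD, cut at about 13% in these data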;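 further: forskolin and galanin both at EC90 stimulate the cells; cAMP rise reported by CNG channel membrane potential dye signal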
Target sequence (O60755 1-299 limits assumed): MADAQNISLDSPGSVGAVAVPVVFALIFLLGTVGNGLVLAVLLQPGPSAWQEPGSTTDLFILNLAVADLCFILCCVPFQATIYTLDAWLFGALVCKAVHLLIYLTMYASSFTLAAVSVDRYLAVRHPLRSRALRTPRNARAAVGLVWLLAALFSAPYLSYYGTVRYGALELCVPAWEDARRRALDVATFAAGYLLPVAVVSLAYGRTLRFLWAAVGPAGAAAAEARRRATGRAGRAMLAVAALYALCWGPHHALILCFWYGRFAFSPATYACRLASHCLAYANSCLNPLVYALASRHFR
Calb FLC: C. albicans growth modulation with fluconazole | growth inhibition, % (no concentration beside the values) | 300,000 tested, 0.57% active | C. albicans CaCi-2 + fluconazole, Alamar Blue growth, 48 h;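 active means growth inhibition above about 58% in most replicates, limit read from the data, passing the limit was not always enough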;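 further: all wells also contain fluconazole at 8 µg/ml as a sub-toxic cotreatment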
TAG inh: triacylglycerol accumulation inhibition; inhibition, % at 12.5 µM; H9c2 cells, Nile Red lipid (TAG) fluorescence; cells loaded with 200 µM oleic acid; 230,000 tested, 0.66% active;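 active means pattern-corrected inhibition of lipid staining of at least 50% with the nuclear-stain viability signal not falling by more than 50%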
MC4R antagonist: blocks human MC4R cAMP signaling; inhibition, % at 6.5 µM; 360,000 tested, 0.48% active; AID 540295; MC4R-expressing cells, MTII-stimulated cAMP, LANCE TR-FRET; P32245;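 active means inhibition above its plate's cutoff, the mean of tested wells on that plate plus 3 SD, cut at about 29% in these data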
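Assay system: U2OS-MC4R stable cell line; Also added: Melanotan II; Technique: Eu-cAMP/anti-cAMP TR-FRET, emission 671 nm; Times: 30-min compound, 1-h challenge, 1-h detection, room temperature.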
Efflux pump mplx: inhibitors of Candida antifungal efflux pumps expressed in yeast. 330,000 tested, 0.44% active. inhibition, % at 10 µM. S. cerevisiae Candida pump triplex, Nile Red efflux;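 active means plate passing quality check with inhibition over a set limit, or well fluorescence over plate mean plus 4 SD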;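 further: Nile Red retained in pooled yeast measured as flow cytometry median fluorescence; higher means more Nile Red kept so more efflux inhibition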
GalR3 conf: GalR3 (human) antagonism, confirmation; inhibition, % at 3 µM; HEK293 GalR3 CNG cAMP biosensor, membrane potential fluorescence; galR3 fused to GalR1 carboxy tail; challenged with forskolin and galanin at EC90; 1,600 tested, 59% active; shares compounds with GalR3 antag; AID 652245;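 active means inhibition above the primary screen's cutoff, the mean inhibition of all screened compounds plus 3 SD, cut at about 13% in these data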
HEK-CNG parental: acts as nonspecific agonist in parental HEK-CNG cells; HEK293-CNG parental cells, cAMP membrane potential fluorescence; normalised: DMSO wells 0%, forskolin wells 100%; activation, % at 3 µM; AID 652268; shares compounds with GalR3 antag; 1,600 tested, 10% active; in the data active means activation above about 1.3%
Each line names hits and unclear results; the compound was inactive in the other large screens (follow-up assays come after a bar, where shown).

Cc1cc(C)nc(/N=C(\N)Nc2ccc(OCCC(C)C)cc2)n1	GalR3 antag 44.6 (no result: TAG inh) | GalR3 conf 30.0 | HEK-CNG parental 6.2
Cc1cc(C)nc(/N=C(\N)Nc2ccc(CC(=O)OC(C)C)cc2)n1	GalR3 antag 86.3 (no result: TAG inh) | GalR3 conf 57.9 | HEK-CNG parental 1.4
CCCCC(=O)NC(c1ccccc1Cl)c1ccc2cccnc2c1O (stereo not given)	none
O=S(=O)(c1ccccc1)N1CCC(O)(CSc2ccc(Cl)cc2)CC1	GalR3 antag 93 | GalR3 conf 108 | HEK-CNG parental inactive
COc1ccc(NC(=O)C2Cc3c(-c4ccc5c(c4)OCO5)ccnc3O2)cc1OC (stereo not given)	GalR3 antag 66 (no result: Calb FLC, Efflux pump mplx) | GalR3 conf 74 | HEK-CNG parental inactive
CSCCC(NC(=O)c1ccc([N+](=O)[O-])cc1Cl)C(=O)OCC(=O)NC(=O)CN1CCCC1=O (stereo not given)	none
CC(=O)Nc1ccc(OCC(O)Cn2c3ccccc3c3ccccc32)c(C)c1 (stereo not given)	GalR3 antag 15 (no result: TAG inh) | GalR3 conf 41 | HEK-CNG parental inactive
COc1ccc(CCNC(=O)c2csc3c2CCCC3)cc1OC	GalR3 antag 13 | GalR3 conf inactive | HEK-CNG parental inactive
CCOc1ccc(S(=O)(=O)NCc2cccnc2)cc1NC(=O)c1ccccc1	none (no result: Calb FLC, Efflux pump mplx)
CS(=O)(=O)c1ncc(Cl)c(C(=O)Nc2ccc3ccccc3c2)n1	GalR3 antag 20 (no result: Efflux pump mplx) | GalR3 conf inactive | HEK-CNG parental inactive
COc1ccccc1CCn1cnc(-c2ccc(Cl)cc2)c1CC(C)C	none (no result: MC4R ag barr, Calb FLC, TAG inh, MC4R antagonist, Efflux pump mplx)
CC(=O)c1nn(-c2ccccc2)cc1C(=O)c1ccc(C)cc1	none
O=C(N[C@H](C(=O)N1CCC[C@H]1C(=O)NC1CCCC1)C1CCCCC1)c1ccc(Cl)cc1Cl	none (no result: MC4R ag barr, Calb FLC, TAG inh, MC4R antagonist, Efflux pump mplx)
CCNC(=O)NC(=O)C(C)Oc1ccc(C(=O)OC)cc1 (stereo not given)	GalR3 antag 20 | GalR3 conf inactive | HEK-CNG parental inactive
COc1ccc(NC(=S)Nc2ccc(F)cc2)cc1	none (no result: TAG inh)
CCc1nc2ccc(C(=O)Nc3ccc(OC)c(OC)c3)cn2c1N(CC)CCOC	GalR3 antag 13 (no result: Calb FLC, Efflux pump mplx) | GalR3 conf inactive | HEK-CNG parental inactive
Cc1ccccc1-c1nnn(CC(=O)Nc2ccc3c(c2)OCCO3)n1	GalR3 antag 16 | GalR3 conf 19 | HEK-CNG parental inactive
CSc1nsc2nc(=O)c(/C=C3\C(C)=Nc4ccccc43)c(N)n12	GalR3 antag 12.7 (no result: Efflux pump mplx) | GalR3 conf inactive | HEK-CNG parental inactive
COc1cccc(Cn2c(NCc3ccccn3)nc3c2c(=O)n(C)c(=O)n3C)c1	GalR3 antag 14 (no result: MC4R ag barr, Calb FLC, TAG inh, MC4R antagonist, Efflux pump mplx) | GalR3 conf inactive | HEK-CNG parental inactive
COC(=O)[C@H](CCSC)NC(=O)Cn1cc(C)c(=O)[nH]c1=O	none (no result: Calb FLC, Efflux pump mplx)
Cc1ccnc(NC(=O)CSc2ccc3c(c2)OCCO3)c1	none
CCCc1ccc(O)c(N=Cc2cc(Br)cc(OCC)c2O)c1	MC4R ag barr 12, GalR3 antag 16 | GalR3 conf inactive | HEK-CNG parental inactive
COc1ccc(NC(=O)Cc2c(C)n(C(=O)c3ccc(Cl)cc3)c3ccc(OC)cc23)cc1	none
COc1ccc(CC(=O)Nc2cccc(S(=O)(=O)N3CCCC3)c2)cc1OC	GalR3 antag 85 (no result: Calb FLC) | GalR3 conf 28 | HEK-CNG parental inactive
Cc1ccc(-c2nnc(COC(=O)c3cc(=O)[nH]c4ccccc34)o2)cc1	GalR3 antag 13 | GalR3 conf inactive | HEK-CNG parental inactive
O=C1N(Cc2cccc(Cl)c2)C[C@@H]2C[C@@H](c3cccc4ncccc34)N3CCC[C@@]123	none
C=CCN(CC=C)C(=O)COC(=O)c1ccc(Sc2ncn[nH]2)c([N+](=O)[O-])c1	GalR3 antag 13.0 | GalR3 conf inactive | HEK-CNG parental inactive
Cc1cc(N2CCNC[C@H]2C)ccc1N1CCS(=O)(=O)CC1	none (no result: MC4R ag barr, Calb FLC, TAG inh, MC4R antagonist, Efflux pump mplx)
Cc1ccc(CN2C(=O)CCC2C(=O)NCCCN2CCC(C)CC2)cc1 (stereo not given)	none (no result: GalR3 antag, Efflux pump mplx) | GalR3 conf inactive | HEK-CNG parental inactive
COc1ccccc1-c1oc2ccccc2c1C#CC1(O)CCCCC1	none (no result: Calb FLC)
O=C(CCNC(=O)C1CCN(S(=O)(=O)c2ccc(F)cc2)CC1)NCc1ccccn1	none (no result: Calb FLC, Efflux pump mplx)
CCc1ccc(CN2CCN(C(=O)c3cccc(OC)c3OC)CC2)cc1	GalR3 antag 98 | GalR3 conf 101 | HEK-CNG parental inactive
CCOc1cc(OCC)cc(C(=O)N2CCC[C@H]2C(=O)N2CCC[C@H]2C(=O)NCc2ccccn2)c1	none (no result: MC4R ag barr, Calb FLC, TAG inh, MC4R antagonist, Efflux pump mplx)
O=C(Nc1cccc([N+](=O)[O-])c1)c1cc2ccccc2cc1O	GalR3 antag 62 | GalR3 conf 74 | HEK-CNG parental inactive
COc1ccccc1NC(=S)NC(=O)c1c(-c2ccccc2Cl)noc1C	GalR3 antag 15 | GalR3 conf inactive | HEK-CNG parental inactive
COCC(=O)Nc1ccc2c(c1)[C@@H]1C[C@H](CC(=O)OC)O[C@H](CO)[C@@H]1O2	none (no result: Calb FLC, Efflux pump mplx)
COc1cc(CC(=O)OCC(=O)Nc2sccc2C(N)=O)cc(OC)c1OC	none
COc1cccc(N2CCN(c3ncnc4c3cnn4-c3ccc(C)cc3C)CC2)c1	GalR3 antag 67 | GalR3 conf 97 | HEK-CNG parental inactive
CC(c1ccco1)N(C(=O)c1ccccc1NS(=O)(=O)c1cc([N+](=O)[O-])ccc1Cl)c1ccccn1 (stereo not given)	Calb FLC inconclusive (no result: TAG inh)
COc1ccccc1OCC(=O)Nc1nnc(C2CCCC2)s1	none (no result: TAG inh)
COc1cc(-c2[nH]nc3c2C(c2ccoc2)C(C#N)=C(N)O3)cc(OC)c1OC (stereo not given)	GalR3 antag 18.5 (no result: Calb FLC, TAG inh) | GalR3 conf inactive | HEK-CNG parental inactive
COc1ccc(N/C(N)=N/c2nc(C)cc(C)n2)cc1	none (no result: Calb FLC, Efflux pump mplx)
O=[N+]([O-])c1cc(S(=O)(=O)c2ccc(N3CCCCC3)c([N+](=O)[O-])c2)ccc1N1CCCCC1	GalR3 antag 27 (no result: TAG inh) | GalR3 conf inactive | HEK-CNG parental 2.2
COc1ccc(CC(=O)Nc2cccc(S(=O)(=O)N3CCOCC3)c2)cc1OC	GalR3 antag 41 (no result: Calb FLC) | GalR3 conf 18 | HEK-CNG parental inactive
O=c1c2ccccc2sn1-c1ccccc1	none
COCCN(Cc1cc2cc(C)ccc2[nH]c1=O)S(=O)(=O)c1ccc(Cl)cc1	GalR3 antag 73 (no result: TAG inh) | GalR3 conf inactive | HEK-CNG parental inactive
Cc1cc(N2CCOCC2)n2nc(C)c(-c3ccc(Cl)cc3)c2n1	none (no result: TAG inh)
CS(=O)(=O)c1ccc2nc(NC(=O)c3cc([N+](=O)[O-])cc([N+](=O)[O-])c3)sc2c1	none (no result: TAG inh)
